Sampled rows, rich in hits. Any-hit rate of the full collection: about 2.4%.
CASP6 VEID inh: blocks human caspase-6 cleavage activity; 350,000 compounds, 0.53% hits; purified caspase-6, Z-VEID-R110 cleavage fluorescence; P55212; inhibition, % at 12.5 µM;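 active = mean inhibition across replicates at least about 35%, with every replicate also reaching that limit, limit read from the data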
Target sequence (P55212 24-179 limits assumed): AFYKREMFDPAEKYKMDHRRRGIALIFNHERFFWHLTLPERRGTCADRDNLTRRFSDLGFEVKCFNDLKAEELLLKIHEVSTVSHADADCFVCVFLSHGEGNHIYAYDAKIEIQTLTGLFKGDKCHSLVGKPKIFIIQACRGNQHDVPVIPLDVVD
Target sequence (P55212 194-293 limits assumed): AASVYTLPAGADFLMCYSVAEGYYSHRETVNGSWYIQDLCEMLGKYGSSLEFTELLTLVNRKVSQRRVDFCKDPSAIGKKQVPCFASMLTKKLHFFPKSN
S100A4 inh HTS: inhibitors of human S100A4 binding to myosin IIA peptide; P26447; inhibition, % at 10.7 µM; 360,000 compounds, 0.14% hits; S100A4/TAMRA-MyoIIA peptide fluorescence polarization;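 active = mean inhibition of at least 70% across replicates, with every replicate also reaching that level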
Target sequence (P26447 whole entry, looked up): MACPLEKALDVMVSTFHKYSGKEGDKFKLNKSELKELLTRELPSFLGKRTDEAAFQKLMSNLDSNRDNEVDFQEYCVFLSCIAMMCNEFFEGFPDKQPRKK
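incubation = readout 5 min after mixing, signal stable up to 60 min | system = S100A4 monomer protein | buffer or medium = HEPES pH 7.2 with CaCl2, KCl, NaCl, DTT, Triton | benchmarks = neutral control DMSO, positive control TFP | also added = fluorescent myosin IIA peptide, 5 nM | compound dosing = one concentration per compound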
Ecoli rRNA inh: selective bacterial rRNA inhibition in E. coli; E. coli WT GFP vs humanized-ribosome RFP mutants, fluorescence, 24 h; stronger effect = lower value; DMSO median 0, no signal -100; GFP signal change (wild-type ribosome), % (test concentration not listed); 350,000 compounds, 1.6% hits;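 active = significant combined selectivity score with lowered wild-type GFP, culture density cut under 30%, mutant RFP and density less affected; inactive = any of these conditions unmet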
ERAP1 HTS inh: ERAP1 (human) enzyme inhibition. recombinant ERAP1, Leu-AMC fluorescence, 60 min. inhibition, % at 10.7 µM. 340,000 compounds, 0.15% hits. AID 652197;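 active = mean replicate inhibition of at least 30%, or all replicates individually reaching that 30% level; inactive = mean below 30% and not every replicate reaching it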
PGC1a acetyl inh: lowers PGC1a acetylation signal in U2OS cells; AlphaScreen anti-acetyl-lysine; with virally co-expressed GCN5 acetyltransferase; inhibition, % at 15.6 µM; 350,000 compounds, 0.17% hits;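 active = every replicate shows inhibition of at least 40%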
ARNT-TACC3 inh: disruptors of human ARNT/TACC3 interaction | Q9Y6A5 | AlphaScreen His-ARNT PAS-B/GST-TACC3 binding, luminescence; TACC3 fragment carries E629A point mutation | inhibition, % at 9.99 µM | 390,000 compounds, 0.66% hits | AID 623870;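 active = mean inhibition of replicates at least 50% and at least half of replicates each reaching 50%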
A number is an active result; i = inactive; nt = not tested or not shown; + = active, no number.

SMILES | CASP6 VEID inh | S100A4 inh HTS | Ecoli rRNA inh | ERAP1 HTS inh | PGC1a acetyl inh | ARNT-TACC3 inh
COc1cc2c(cc1OC)CN(c1ccc([N+](=O)[O-])c(C(F)(F)F)c1)CC2 | i | i | -18.8 | i | nt | i
Cc1ccc(/C=C2\C(=O)NC(=S)N(c3cccc(F)c3)C2=O)o1 | 48.2 | i | i | i | nt | i
COC(=O)C1=C(C(=O)OC)SC2(S1)C(C(=O)OC)=C(C(=O)OC)Sc1c2ssc1=O | i | i | -23.2 | i | nt | 67.6
Cc1ccc(CS(=O)(=O)CCC(=O)N2CCC3(CC2)OCCO3)cc1 | i | i | i | i | 44.2 | i
COC(=O)[C@@H]1[C@@H](CO)[C@@H]2Cn3c(ccc(-c4cccc(OC)c4)c3=O)[C@H]1N2CC1CC1 | i | i | i | i | nt | i
COc1ccc(N2C(=O)/C(=C/c3ccc(C)o3)C(=O)NC2=S)cc1 | 40.0 | i | i | i | i | i
O=C(N/N=C/c1c(O)n(CCC2=CCCCC2)c(=S)[nH]c1=O)c1ccccc1 | i | i | i | i | nt | i
Cc1cc(/C=C2\C(=O)NC(=O)N(Cc3ccco3)C2=O)c(C)n1-c1ccc(O)cc1 | 69.0 | i | i | i | i | nt
N#Cc1cccc(-c2ccc([C@@H]3[C@@H](CO)N4CCCCN(C(=O)Cc5ccccc5)C[C@H]34)cc2)c1 | i | i | i | i | i | i
O=C(O)c1ccc([N+](=O)[O-])c([N+](=O)[O-])c1 | 40.8 | i | i | i | i | i
O=C(O)[C@H]1[C@H](CO)[C@H]2Cn3c(ccc(-c4ccccc4)c3=O)[C@@H]1N2CC1CCCCC1 | i | i | i | i | nt | i
CC(C)(O)C(=O)Nc1ccc([N+](=O)[O-])c(C(F)(F)F)c1 | i | i | i | i | i | nt
Cc1cc(/C=C2\C(=O)NC(=O)N(Cc3ccccc3Cl)C2=O)c(C)n1-c1ccc(C(=O)O)cc1 | 47.8 | i | i | i | nt | i
O=C(O)C(Br)CBr (configuration not stated) | i | 99.7 | i | i | i | nt
CC1CCC/C=C/C2CC(O)CC2C(O)/C=C/C(=O)O1 (configuration not stated) | nt | nt | nt | nt | 72.6 | i
O=C1NC(=O)C(=Cc2ccc(OCCOc3ccc([N+](=O)[O-])cc3)cc2)C(=O)N1 | nt | i | i | i | i | +
COCCNC(=O)c1c(N)n(CCC(C)C)c2nc3ccccc3nc12 | nt | nt | nt | nt | i | i
COc1ccc(C#Cc2ccc([C@@H]3[C@H](CO)N4CCCCN(C(=O)Cc5cccnc5)C[C@@H]34)cc2)cc1 | i | i | i | i | i | i
C=CCN1C(=O)/C(=C/c2ccc(Br)s2)C(=O)NC1=S | 52.6 | i | i | i | i | i
Cc1ccc(OCCn2cccc2/C=C2/C(=O)NC(=O)N(Cc3ccco3)C2=O)cc1 | 76.2 | i | i | nt | nt | i
CN1CCN(c2ccc(/C=C3\C(=O)NC(=S)N(c4cccc(Br)c4)C3=O)o2)CC1 | nt | nt | nt | nt | nt | i
Clc1cccc(Cl)c1NC1=NCCS1 | i | i | i | i | i | nt
CN1C2CN(CC(F)(F)F)CC1C2c1ccc(Br)cc1 (configuration not stated) | nt | nt | i | nt | nt | nt
Clc1cc(Cl)cc(NC2=NCCS2)c1 | i | i | -25.5 | i | i | i
CC=Cc1ccc2n(c1=O)C[C@H]1[C@H](CO)[C@@H](C(=O)N(C)C)N[C@@H]21 (mixture of isomers) | i | i | i | i | i | i
SMILES | CASP6 VEID inh | S100A4 inh HTS | Ecoli rRNA inh | ERAP1 HTS inh | PGC1a acetyl inh | ARNT-TACC3 inh
FC(F)(F)c1ccc(CNCCc2c[nH]c3ccccc23)cc1 | i | i | i | i | i | i
C[C@@H]1CN([C@H](C)CO)C(=O)CCCn2cc(nn2)CO[C@@H]1CN(C)C(=O)Oc1ccc2ccccc2c1 | nt | nt | i | nt | i | nt
C[C@H]1CN([C@@H](C)CO)C(=O)c2c(c3ccccc3n2C)-c2ccccc2CO[C@H]1CN(C)C(=O)Oc1ccccc1 | i | i | i | i | nt | nt
O=C1CNC[C@@H]2[C@@H](c3ccc(Br)cc3)[C@@H](CO)N12 | i | i | i | i | i | nt
C=CCN1C(=O)/C(=C\c2ccc(N3CCOCC3)o2)C(=O)NC1=S | i | i | i | i | nt | i
CNc1cc(Cl)c2nonc2c1[N+](=O)[O-] | i | i | i | i | 68.2 | i
COc1ccc(-c2ccc3n(c2=O)C[C@H]2[C@H](CO)[C@@H](C(=O)O)[C@@H]3N2C(=O)c2ccccc2F)cc1 | i | i | i | i | nt | i
N#CC1(c2ccccc2)CCN(C2CC(=O)N(c3cccc(F)c3)C2=O)CC1 (configuration not stated) | i | i | i | i | i | i
Cc1cc(/C=C2\C(=O)NC(=O)N(Cc3ccco3)C2=O)c(C)n1-c1ccc(C(=O)O)cc1 | 70.6 | i | i | nt | i | i
O=[N+]([O-])c1ccc(O)c([N+](=O)[O-])c1 | i | i | i | i | i | i
O=C(c1ccc(F)cc1Cl)N1CCC2(CC1)OCCO2 | i | i | i | i | i | i
C=Cc1cc(OC)c2c(c1)c(=O)oc1c2cc(OC)c2c(O)ccc(C3OC(C)C(O)C(C)(O)C3O)c21 (configuration not stated) | 52.5 | i | i | i | i | i
CN(C)C1C(=O)C(C(N)=O)=C(O)C2(O)C(=O)C3=C(O)c4c(O)cccc4C(C)(O)C3C(O)C12 (configuration not stated) | 53.3 | i | i | i | i | i
Oc1cccc2cccnc12 | i | i | nt | i | i | nt
O=C1NC(=O)C(=Cc2ccc(Sc3ccccc3)o2)C(=O)N1 | i | i | nt | i | i | i
CCOC(=O)C1CCN(/C=C2/C(=O)NC(=O)N(Cc3ccco3)C2=O)CC1 | 55.0 | i | i | i | nt | i
C[C@H]1CCC[C@@H](O)CCC/C=C/c2cc(O)cc(O)c2C(=O)O1 | nt | nt | nt | nt | nt | i
C[C@H]1CCC/C=C/C2C[C@H](O)CC2[C@H](O)/C=C/C(=O)O1 (some centres not stated) | nt | nt | nt | nt | 72.2 | i
Cc1cc(/C=C2\C(=O)NC(=O)N(Cc3ccccc3)C2=O)c(C)n1-c1ccc(Cl)c(C(=O)O)c1 | 66.1 | i | i | i | nt | i
O=C1NC(=O)C(=Cc2cccc(OCCOc3ccccc3)c2)C(=O)N1 | i | i | i | i | i | i
N#Cc1cccc(-c2ccc([C@H]3[C@H]4CN(C(=O)Cc5cccnc5)CCCCN4[C@H]3CO)cc2)c1 | i | i | i | i | i | i
Cc1ccc(/C=C2\C(=O)NC(=O)N(Cc3ccccc3Cl)C2=O)o1 | 50.6 | i | i | 49.9 | nt | i
